Activity calls are given as the source filed them. No cut-off for these calls is given here.
What was measured:
[1] = molecular target: T1, 5-hydroxytryptamine receptor 6 (Homo sapiens, UniProt P50406); assay: Displacement of [3H]LSD from human 5HT6 receptor expressed in HEK293 cells; format: cell-based
Procedure, shortened: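 Membranes from HEK-293 cells stably expressing human 5-HT6R, in 50 mM Tris-HCl, 10 mM MgCl2, 0.5 mM EDTA, pH 7.4. Incubated 60 min at 37 °C with 2.5 nM [3H]LSD and competitor (10^-5 to 10^-10 M). Nonspecific binding defined with 100 μM serotonin. Filtered on 0.5% PEI-soaked filters; scintillation count. Ki by Cheng-Prusoff; 2-4 experiments in triplicate.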

[2] = molecular target: T1, 5-hydroxytryptamine receptor 6; assay: Binding affinity to human 5HT6 receptor expressed in COS7 cells assessed as emission fluorescence intensity; format: cell-based; conditions: COS-7
[3] = molecular target: T1, 5-hydroxytryptamine receptor 6; assay: Binding affinity to human 5HT6 receptor assessed as emission fluorescence intensity

T1 sequence (P50406 whole entry): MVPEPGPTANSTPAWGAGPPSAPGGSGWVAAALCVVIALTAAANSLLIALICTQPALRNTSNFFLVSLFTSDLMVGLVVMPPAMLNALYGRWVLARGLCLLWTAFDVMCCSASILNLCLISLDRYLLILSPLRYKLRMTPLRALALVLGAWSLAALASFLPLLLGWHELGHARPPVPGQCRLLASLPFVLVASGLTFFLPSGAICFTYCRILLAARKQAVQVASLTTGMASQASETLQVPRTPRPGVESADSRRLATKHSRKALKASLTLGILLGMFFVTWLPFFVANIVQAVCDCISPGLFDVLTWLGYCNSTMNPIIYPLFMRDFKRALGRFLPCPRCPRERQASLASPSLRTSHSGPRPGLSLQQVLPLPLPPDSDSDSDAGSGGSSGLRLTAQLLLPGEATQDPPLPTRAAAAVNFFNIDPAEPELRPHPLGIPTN

`COc1ccc(N(S(=O)(=O)c2sc3ccc(Cl)cc3c2C)S(=O)(=O)c2cccc3c(N(C)C)cccc23)cc1N1CCNCC1` gave a Ki [1] of 27 nM and an Activity [2] of 19 a.u.
In the case of `COc1ccc(NS(=O)(=O)c2sc3ccc(Cl)cc3c2C)cc1N1CCN(S(=O)(=O)c2cccc3c(N(C)C)cccc23)CC1`, the Ki [1] is reported as 165 nM and the Activity [2] is reported as 730 a.u.
For `COc1ccc(NS(=O)(=O)c2cccc3c(N(C)C)cccc23)cc1N1CCN(CCCCCCNS(=O)(=O)c2cccc3c(N(C)C)cccc23)CC1`, the Ki [1] was 554 nM and the Activity [2] was 287 a.u.
`COc1ccc(NS(=O)(=O)c2ccc(-c3ncc(-c4ccc(N(C)C)cc4)o3)cc2)cc1N1CCNCC1` was tested, and the Ki [1] was 523 nM and the Activity [3] was “inactive”.
`COc1ccc(NS(=O)(=O)c2sc3ccc(Cl)cc3c2C)cc1N1CCN(CCCCCCNC(=O)CCCC[C@@H]2SC[C@@H]3NC(=O)N[C@@H]32)CC1` was tested, and the Ki [1] was 90 nM.
In the case of `COc1ccc(N(CCCCCCCCNS(=O)(=O)c2cccc3c(N(C)C)cccc23)S(=O)(=O)c2sc3ccc(Cl)cc3c2C)cc1N1CCNCC1`, the Ki [1] is reported as 215 nM and the Activity [2] is reported as > 1000 a.u.
With `COc1ccc(N(CCCCNS(=O)(=O)c2cccc3c(N(C)C)cccc23)S(=O)(=O)c2sc3ccc(Cl)cc3c2C)cc1N1CCNCC1` the Ki [1] was 747 nM and the Activity [2] was 221 a.u.
For `Cc1c(S(=O)(=O)Nc2ccc(OCCCCCCCCNS(=O)(=O)c3cccc4c(N(C)C)cccc34)c(N3CCNCC3)c2)sc2ccc(Cl)cc12`, the Ki [1] was 741 nM and the Activity [2] was 700 a.u.
`COc1ccc(NS(=O)(=O)c2cccc3c(N(C)C)cccc23)cc1N1CCNCC1` was tested, and the Ki [1] was 8 nM and the Activity [2] was 52 a.u.
`COc1ccc(NS(=O)(=O)c2cccc3c(N(C)C)cccc23)cc1N1CCN(CCCCCCCCNS(=O)(=O)c2cccc3c(N(C)C)cccc23)CC1` was tested, and the Ki [1] was 194 nM and the Activity [2] was 450 a.u.
With `COc1ccc(NS(=O)(=O)c2sc3ccc(Cl)cc3c2C)cc1N1CCN(CCCCCCNS(=O)(=O)c2cccc3c(N(C)C)cccc23)CC1` the Ki [1] was 266 nM and the Activity [2] was > 1000 a.u.
For `COc1ccc(N(S(=O)(=O)c2cccc3c(N(C)C)cccc23)S(=O)(=O)c2cccc3c(N(C)C)cccc23)cc1N1CCNCC1`, the Ki [1] was 135 nM and the Activity [2] was 35 a.u.
With `COc1ccc(NS(=O)(=O)c2sc3ccc(Cl)cc3c2C)cc1N1CCN(CCCCCCCCNS(=O)(=O)c2cccc3c(N(C)C)cccc23)CC1` the Ki [1] was 447 nM and the Activity [2] was > 1000 a.u.
`COc1ccc(NS(=O)(=O)c2cccc3c(N(C)C)cccc23)cc1N1CCN(CCCCNS(=O)(=O)c2cccc3c(N(C)C)cccc23)CC1` was tested, and the Ki [1] was 175 nM and the Activity [2] was > 1000 a.u.
